{"source": "paper PMC8212730", "about": "(Clinical and Translational Science, 2021)", "key": {"[1]": {"assay": "Final population PK model of ivosidenib", "assay_type": "in vivo, human"}, "[2]": {"conditions": "patients with AML after multiple doses of ivosidenib; PBPK model; cited from earlier work"}, "mIDH1 R/R AML": {"tested_on": "mIDH1 R/R AML", "conditions": "500 mg q.d., cited from earlier work"}, "CYP2C9": {"tested_on": "CYP2C9", "conditions": "in vitro; cited from earlier work"}, "[3]": {"tested_on": "corrected QT interval (QTcF)", "assay": "Concentration-corrected QT", "assay_type": "in vivo, human", "method_in_brief": "(§1)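 Patients on ivosidenib 500 mg q.d. had triplicate ECGs with time-matched plasma samples, pooled with two other phase I studies (solid tumours, healthy volunteers): 171 patients, 1203 measurements. Plasma drug was measured by LC-MS/MS. A linear mixed-effects model had population intercept and slope with bivariate-normal between-subject variability. Covariates were selected stepwise (likelihood ratio, 0.05). ΔQTcF and 90% CI were predicted at geometric mean Cmax. Fridericia and Bazett corrections were compared.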"}, "[4]": {"assay": "Concentration-corrected QT", "assay_type": "in vivo, human", "conditions": "human, plasma, oral, 500 mg", "method_in_brief": "as §1"}, "human CYP3A4": {"tested_on": "human CYP3A4", "conditions": "cited from earlier work"}, "R/R AML": {"tested_on": "R/R AML", "assay": "Exposure-efficacy analysis", "assay_type": "in vivo, human", "method_in_brief": "(§2)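 Plasma drug was measured by LC-MS/MS (ranges 1–1000 and 50–50,000 ng/ml). Data were fitted with a two-compartment population PK model with first-order absorption and elimination. Individual empirical Bayes estimates gave steady-state AUC per patient from the nominal q.d. dose. AUCss was related to CR, CR/CRh, overall response and non-CR/CRh response by logistic regression and Kaplan-Meier plots.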"}, "[5]": {"assay": "Exposure-efficacy analysis", "assay_type": "in vivo, human", "conditions": "human, plasma, oral, AUCss range of quartile", "method_in_brief": "as §2"}, "[6]": {"conditions": "cited from earlier work; for Median time to maximal concentration range: across dose range"}, "[7]": {"conditions": "healthy participants; strong CYP3A4 inhibitor itraconazole; cited from earlier work"}, "[8]": {"conditions": "human plasma; ref not given; cited from earlier work"}, "Exposure-safety analysis": {"assay": "Exposure-safety analysis", "assay_type": "in vivo, human"}, "[9]": {"conditions": "single dose 500 mg; cited from earlier work"}, "CYP2B6": {"tested_on": "CYP2B6", "conditions": "cited from earlier work"}, "CYP2C8": {"tested_on": "CYP2C8", "conditions": "cited from earlier work"}, "[10]": {"conditions": "final population PK model, derived from steady-state parameters and fold changes"}, "[11]": {"conditions": "final population PK model, single dose to steady state"}}, "note": "Read-outs that look alike come from different tables or passages of the source."}
{"molecule": "N#Cc1ccnc(N2C(=O)CC[C@H]2C(=O)N(c2cncc(F)c2)[C@H](C(=O)NC2CC(F)(F)C2)c2ccccc2Cl)c1", "note": "[ivosidenib]", "values": [{"measurement": "Dose proportionality of exposure", "setting": "[1]; 100 mg b.i.d. and 300-1200 mg q.d.", "result": "slightly less than dose proportional"}, {"measurement": "Predicted Cmax in the typical patient", "setting": "[1]; 500 mg q.d., steady state, albumin 37 g/L, weight 74.2 kg, no CYP3A4 inhibitor", "result": 4827, "unit": "ng/mL"}, {"measurement": "Reduction in ivosidenib CL/F", "setting": "[1]; concomitant fluconazole", "result": 41, "unit": "%"}, {"measurement": "Reduction in ivosidenib CL/F", "setting": "[1]; concomitant posaconazole", "result": 35, "unit": "%"}, {"measurement": "Reduction in ivosidenib CL/F", "setting": "[1]; concomitant voriconazole", "result": 36, "unit": "%"}, {"measurement": "Effect of concomitant pantoprazole or famotidine on CL/F", "setting": "[1]; covariate analysis", "result": "did not affect"}, {"measurement": "Impact of mild CYP3A4 inhibitors", "setting": "[1]; covariate analysis", "result": "minimal"}, {"measurement": "Correlation between CL/F and hepatic function indicators", "setting": "[1]; covariate analysis, patients with mild hepatic impairment", "result": "no correlation"}, {"measurement": "Albumin ratio-CL/F exponent", "setting": "[1]; final population PK model", "result": 0.99}, {"measurement": "Albumin ratio-Vc/F exponent", "setting": "[1]; final population PK model", "result": 1.1}, {"measurement": "Baseline albumin-Vc/F exponent", "setting": "[1]; final population PK model", "result": 0.73}, {"measurement": "Decrease in relative bioavailability from single dose to steady state", "setting": "[1]; final population PK model", "result": 2, "unit": "fold"}, {"measurement": "Fold change in CL with mild CYP3A inhibitors", "setting": "[1]; final population PK model", "result": 1.04}, {"measurement": "Fold change in CL with other moderate/strong CYP3A inhibitors", "setting": "[1]; final population PK model", "result": 0.92}, {"measurement": "Increase in exposure with a doubling of dose", "setting": "[1]; final population PK model", "result": "~ 40%"}, {"measurement": "Steady-state Q/F", "setting": "[1]; final population PK model", "result": 15.8, "unit": "L/h"}, {"measurement": "Steady-state Vc/F", "setting": "[1]; final population PK model", "result": 234, "unit": "L"}, {"measurement": "Steady-state Vp/F", "setting": "[1]; final population PK model", "result": 151, "unit": "L"}, {"measurement": "Tlag (zero-order release duration, lag-time)", "setting": "[1]; final population PK model", "result": 0.27, "unit": "h"}, {"measurement": "ka (first-order absorption rate constant)", "setting": "[1]; final population PK model", "result": 1.38, "unit": "h⁻¹"}, {"measurement": "Wt-Vc/F exponent", "setting": "[1]; final population PK model, baseline body weight", "result": 0.92}, {"measurement": "Fold change in CL with fluconazole", "setting": "[1]; final population PK model, concomitant fluconazole", "result": 0.59}, {"measurement": "Fold change in CL with posaconazole", "setting": "[1]; final population PK model, concomitant posaconazole", "result": 0.65}, {"measurement": "Fold change in CL with voriconazole", "setting": "[1]; final population PK model, concomitant voriconazole", "result": 0.64}, {"measurement": "First-dose CL/F", "setting": "[1]; [10]", "result": 1.63, "unit": "L/h"}, {"measurement": "First-dose Q/F", "setting": "[1]; [10]", "result": 4.8, "unit": "L/h"}, {"measurement": "First-dose Vc/F", "setting": "[1]; [10]", "result": 71, "unit": "L"}, {"measurement": "First-dose Vp/F", "setting": "[1]; [10]", "result": 46, "unit": "L"}, {"measurement": "Steady-state CL/F", "setting": "[1]; final population PK model, oral, patients with mIDH1 advanced hematologic malignancies", "result": 5.39, "unit": "L/h"}, {"measurement": "Steady-state fold change in CL", "setting": "[1]; [11]", "result": 1.66}, {"measurement": "Steady-state fold change in Frel", "setting": "[1]; [11]", "result": 0.5}, {"measurement": "Effect of time-varying albumin changes on plasma exposure", "setting": "[1]; human, in vivo", "result": "less than 20%"}, {"measurement": "Increase in AUCss", "setting": "[1]; moderate/strong CYP3A4 inhibitors", "result": 60, "unit": "%"}, {"measurement": "Predicted change in plasma AUC in the presence of itraconazole", "setting": "[2]", "result": 1.44, "unit": "fold"}, {"measurement": "Rate of CR plus CRh", "setting": "mIDH1 R/R AML; 174 patients with mIDH1 R/R AML", "result": 32.8, "unit": "%"}, {"measurement": "Median duration of CR/CRh", "setting": "mIDH1 R/R AML", "result": 8.2, "unit": "months"}, {"measurement": "Median time to CR/CRh response", "setting": "mIDH1 R/R AML", "result": 2, "unit": "months"}, {"measurement": "Inducer status", "setting": "CYP2C9", "result": "may also be an inducer"}, {"measurement": "Predicted ΔQTcF", "setting": "[3]; at 6551 ng/ml, geometric mean Cmax for 500 mg q.d.", "result": 17.2, "unit": "ms"}, {"measurement": "Relationship between ΔQTcF and ivosidenib concentration", "setting": "[3]; in vivo", "result": "significant direct relationship"}, {"measurement": "Increase of ΔQTcF with plasma ivosidenib concentration (slope)", "setting": "[3]; linear mixed-effects model", "result": "0.00258 msec/(ng/ml)"}, {"measurement": "Cmax", "setting": "[4]", "result": 6550, "unit": "ng/mL"}, {"measurement": "Contribution to metabolism of ivosidenib", "setting": "human CYP3A4; CYP3A4", "result": "major metabolism pathway"}, {"measurement": "Inducer status", "setting": "human CYP3A4; in vitro, human CYP3A4", "result": "inducer"}, {"measurement": "Substrate status", "setting": "human CYP3A4; in vitro, human CYP3A4", "result": "substrate"}, {"measurement": "Incidence of CR (complete remission)", "setting": "R/R AML; AUCss quartile 1", "result": "11 (22%) n"}, {"measurement": "Incidence of CR/CRh", "setting": "R/R AML; AUCss quartile 1", "result": "17 (33%) n"}, {"measurement": "Incidence of OR (overall response)", "setting": "R/R AML; AUCss quartile 1", "result": "20 (39%) n"}, {"measurement": "Incidence of CR (complete remission)", "setting": "R/R AML; AUCss quartile 2", "result": "12 (24%) n"}, {"measurement": "Incidence of CR/CRh", "setting": "R/R AML; AUCss quartile 2", "result": "15 (30%) n"}, {"measurement": "Incidence of OR (overall response)", "setting": "R/R AML; AUCss quartile 2", "result": "18 (36%) n"}, {"measurement": "Incidence of CR (complete remission)", "setting": "R/R AML; AUCss quartile 3", "result": "9 (18%) n"}, {"measurement": "Incidence of CR/CRh", "setting": "R/R AML; AUCss quartile 3", "result": "12 (24%) n"}, {"measurement": "Incidence of OR (overall response)", "setting": "R/R AML; AUCss quartile 3", "result": "18 (36%) n"}, {"measurement": "Incidence of CR (complete remission)", "setting": "R/R AML; AUCss quartile 4", "result": "11 (22%) n"}, {"measurement": "Incidence of CR/CRh", "setting": "R/R AML; AUCss quartile 4", "result": "15 (30%) n"}, {"measurement": "Incidence of OR (overall response)", "setting": "R/R AML; AUCss quartile 4", "result": "19 (38%) n"}, {"measurement": "Association between nominal AUCss and probability of clinical response", "setting": "R/R AML; logistic regression", "result": "minimal"}, {"measurement": "Patients with OR", "setting": "R/R AML; of 201 patients with R/R AML", "result": 75, "unit": "patients"}, {"measurement": "Patients with non-CR/CRh response", "setting": "R/R AML; of 201 patients with R/R AML", "result": 16, "unit": "patients"}, {"measurement": "AUC", "setting": "[5]; AUCss quartile 1, 51 patients", "result": "40.9 to 93.1", "unit": "µg·h/mL"}, {"measurement": "AUC", "setting": "[5]; AUCss quartile 2, 50 patients", "result": "93.4 to 122", "unit": "µg·h/mL"}, {"measurement": "AUC", "setting": "[5]; AUCss quartile 3, 50 patients", "result": "124 to 170", "unit": "µg·h/mL"}, {"measurement": "AUC", "setting": "[5]; AUCss quartile 4, 50 patients", "result": "171 to 361", "unit": "µg·h/mL"}, {"measurement": "Half-life", "setting": "[6]; after a single dose", "result": "72 to 138", "unit": "h"}, {"measurement": "Time to steady state", "setting": "[6]; daily dosing", "result": "≤ 14", "unit": "days"}, {"measurement": "Median time to maximal concentration range", "setting": "[6]; multiple dosing", "result": "1.9 to 4.0", "unit": "h"}, {"measurement": "Median time to maximal concentration range", "setting": "[6]; single dose administration", "result": "2.4 to 5.5", "unit": "h"}, {"measurement": "Change in plasma AUC with itraconazole", "setting": "[7]", "result": 1.69, "unit": "fold"}, {"measurement": "Protein bound", "setting": "[8]", "result": "~ 90%"}, {"measurement": "Incidence of new or worsening all grade ALT", "setting": "Exposure-safety analysis; 253 patients", "result": 15, "unit": "%"}, {"measurement": "Association between incidence of events for all safety end points and AUCss", "setting": "Exposure-safety analysis; logistic regression", "result": "no association"}, {"measurement": "Effect of mild/moderate hepatic impairment on ivosidenib exposure", "setting": "[9]", "result": "did not lead to clinically relevant changes in ivosidenib exposure"}, {"measurement": "Contribution to metabolism of ivosidenib", "setting": "CYP2B6", "result": "minor contributions"}, {"measurement": "Inducer status", "setting": "CYP2B6; in vitro", "result": "may also be an inducer"}, {"measurement": "Contribution to metabolism of ivosidenib", "setting": "CYP2C8", "result": "minor contributions"}, {"measurement": "Inducer status", "setting": "CYP2C8; in vitro", "result": "may also be an inducer"}]}
